System: SNB-19
Assay: Growth inhibition of human SNB-19 cells assessed as cell growth at 0.1 uM incubated for 48 hrs by sulforhodamine B assay relative to control
Type: functional
Conditions: read-out: Activity

SMILES | growth at 0.1 µM [%]
Nc1c(C(=O)Nc2ccccc2)sc2nc3c(cc12)CN(Cc1ccccc1)CC3 | 94

System: OVCAR-3
Assay: Growth inhibition of human OVCAR-3 cells assessed as cell growth at 100 uM incubated for 48 hrs by sulforhodamine B assay relative to control
Type: functional
Conditions: read-out: Activity

SMILES | growth at 100 µM [%]
Nc1c(C(=O)Nc2ccccc2)sc2nc3c(cc12)CN(Cc1ccccc1)CC3 | 20

System: A549
Assay: Growth inhibition of human A549/ATCC cells assessed as cell growth at 100 uM incubated for 48 hrs by sulforhodamine B assay relative to control
Type: functional
Conditions: read-out: Activity
Procedure, shortened: (§1)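 NCI Developmental Therapeutics Program NCI60 panel. Compounds that were active in the 10 µM one-dose screen went on to dose–response testing. Growth at each concentration is expressed relative to untreated control (100%). GI50 (concentration giving 50% of maximal inhibition of proliferation) and TGI (concentration giving total growth inhibition) were derived from the curves.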

SMILES | growth at 100 µM [%]
Nc1c(C(=O)Nc2ccccc2)sc2nc3c(cc12)CN(Cc1ccccc1)CC3 | 17

System: RPMI-8226
Assay: Growth inhibition of human RPMI-8226 cells assessed as cell growth at 100 uM incubated for 48 hrs by sulforhodamine B assay relative to control
Type: functional
Conditions: read-out: Activity

SMILES | growth at 100 µM [%]
Nc1c(C(=O)Nc2ccccc2)sc2nc3c(cc12)CN(Cc1ccccc1)CC3 | 42

System: NCI-H522
Assay: Growth inhibition of human NCI-H522 cells assessed as cell growth at 1 uM incubated for 48 hrs by sulforhodamine B assay relative to control
Type: functional
Conditions: read-out: Activity

SMILES | growth at 1 µM [%]
Nc1c(C(=O)Nc2ccccc2)sc2nc3c(cc12)CN(Cc1ccccc1)CC3 | 91

System: BT-549
Assay: Growth inhibition of human BT-549 cells assessed as cell growth at 1 uM incubated for 48 hrs by sulforhodamine B assay relative to control
Type: functional
Conditions: read-out: Activity

SMILES | growth at 1 µM [%]
Nc1c(C(=O)Nc2ccccc2)sc2nc3c(cc12)CN(Cc1ccccc1)CC3 | 90

System: SF-268
Assay: Growth inhibition of human SF-268 cells assessed as cell growth at 100 uM incubated for 48 hrs by sulforhodamine B assay relative to control
Type: functional
Conditions: read-out: Activity

SMILES | growth at 100 µM [%]
Nc1c(C(=O)Nc2ccccc2)sc2nc3c(cc12)CN(Cc1ccccc1)CC3 | 9

System: SNB-75
Assay: Growth inhibition of human SNB-75 cells assessed as cell growth at 0.01 uM incubated for 48 hrs by sulforhodamine B assay relative to control
Type: functional
Conditions: read-out: Activity

SMILES | growth at 0.01 µM [%]
Nc1c(C(=O)Nc2ccccc2)sc2nc3c(cc12)CN(Cc1ccccc1)CC3 | 91

System: COLO 205
Assay: Growth inhibition of human COLO 205 cells assessed as cell growth at 1 uM incubated for 48 hrs by sulforhodamine B assay relative to control
Type: functional
Conditions: read-out: Activity
Procedure, shortened: as §1

SMILES | growth at 1 µM [%]
Nc1c(C(=O)Nc2ccccc2)sc2nc3c(cc12)CN(Cc1ccccc1)CC3 | 93

System: MDA-MB-468
Assay: Growth inhibition of human MDA-MB-468 cells incubated for 48 hrs by sulforhodamine B assay
Type: functional
Conditions: not given
Procedure, shortened: (§2)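 NCI60 panel at the NCI Developmental Therapeutics Program. Only compounds active in the 10 µM screen went to dose-response testing. GI50, the concentration giving 50% of maximal inhibition of proliferation, and TGI, the concentration giving total growth inhibition, were derived from the dose-response curves.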

SMILES | GI50 [µM] | TGI [µM]
Nc1c(C(=O)Nc2ccccc2)sc2nc3c(cc12)CN(Cc1ccccc1)CC3 | 17 | > 100

Same assay, conditions: read-out: LC50 (the source's name)

SMILES | CC50 [µM]
Nc1c(C(=O)Nc2ccccc2)sc2nc3c(cc12)CN(Cc1ccccc1)CC3 | > 100

System: HCT-116
Assay: Growth inhibition of human HCT-116 cells incubated for 48 hrs by sulforhodamine B assay
Type: functional
Conditions: not given
Procedure, shortened: as §2

SMILES | GI50 [µM] | LC50 (concentration killing 50% of cells) [µM] | TGI [µM]
Nc1c(C(=O)Nc2ccccc2)sc2nc3c(cc12)CN(Cc1ccccc1)CC3 | 11 | > 100 | > 100

System: A498
Assay: Growth inhibition of human A498 cells incubated for 48 hrs by sulforhodamine B assay
Type: functional
Conditions: not given
Procedure, shortened: as §1

SMILES | GI50 [µM]
Nc1c(C(=O)Nc2ccccc2)sc2nc3c(cc12)CN(Cc1ccccc1)CC3 | 1.78

Same assay, conditions: read-out: LC50 (the source's name)

SMILES | CC50 [µM]
Nc1c(C(=O)Nc2ccccc2)sc2nc3c(cc12)CN(Cc1ccccc1)CC3 | > 100

System: MDA-MB-468
Assay: Growth inhibition of human MDA-MB-468 cells assessed as cell growth at 0.1 uM incubated for 48 hrs by sulforhodamine B assay relative to control
Type: functional
Conditions: read-out: Activity

SMILES | growth at 0.1 µM [%]
Nc1c(C(=O)Nc2ccccc2)sc2nc3c(cc12)CN(Cc1ccccc1)CC3 | 98

System: OVCAR-4
Assay: Growth inhibition of human OVCAR-4 cells assessed as cell growth at 1 uM incubated for 48 hrs by sulforhodamine B assay relative to control
Type: functional
Conditions: read-out: Activity

SMILES | growth at 1 µM [%]
Nc1c(C(=O)Nc2ccccc2)sc2nc3c(cc12)CN(Cc1ccccc1)CC3 | 66

System: DU-145
Assay: Growth inhibition of human DU-145 cells incubated for 48 hrs by sulforhodamine B assay
Type: functional
Conditions: not given
Procedure, shortened: as §1

SMILES | GI50 [µM] | TGI [µM]
Nc1c(C(=O)Nc2ccccc2)sc2nc3c(cc12)CN(Cc1ccccc1)CC3 | 14.8 | > 100

Same assay, conditions: read-out: LC50 (the source's name)

SMILES | CC50 [µM]
Nc1c(C(=O)Nc2ccccc2)sc2nc3c(cc12)CN(Cc1ccccc1)CC3 | > 100

System: UO-31
Assay: Growth inhibition of human UO-31 cells assessed as cell growth at 100 uM incubated for 48 hrs by sulforhodamine B assay relative to control
Type: functional
Conditions: read-out: Activity

SMILES | growth at 100 µM [%]
Nc1c(C(=O)Nc2ccccc2)sc2nc3c(cc12)CN(Cc1ccccc1)CC3 | 32

System: K562
Assay: Growth inhibition of human K562 cells assessed as cell growth at 100 uM incubated for 48 hrs by sulforhodamine B assay relative to control
Type: functional
Conditions: read-out: Activity

SMILES | growth at 100 µM [%]
Nc1c(C(=O)Nc2ccccc2)sc2nc3c(cc12)CN(Cc1ccccc1)CC3 | 12

System: UACC-62
Assay: Growth inhibition of human UACC-62 cells assessed as cell growth at 1 uM incubated for 48 hrs by sulforhodamine B assay relative to control
Type: functional
Conditions: read-out: Activity

SMILES | growth at 1 µM [%]
Nc1c(C(=O)Nc2ccccc2)sc2nc3c(cc12)CN(Cc1ccccc1)CC3 | 89

System: SK-OV-3
Assay: Growth inhibition of human SK-OV-3 cells assessed as cell growth at 100 uM incubated for 48 hrs by sulforhodamine B assay relative to control
Type: functional
Conditions: read-out: Activity

SMILES | growth at 100 µM [%]
Nc1c(C(=O)Nc2ccccc2)sc2nc3c(cc12)CN(Cc1ccccc1)CC3 | 5

System: SW-620
Assay: Growth inhibition of human SW-620 cells incubated for 48 hrs by sulforhodamine B assay
Type: functional
Conditions: not given
Procedure, shortened: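 NCI DTP 60-line human tumour panel. Dose-response curves were run only for ligands active in the initial 10 µM screen. GI50 (concentration giving 50% of maximal inhibition of proliferation) and TGI (concentration giving total growth inhibition) were derived from these curves.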

SMILES | GI50 [µM] | LC50 (concentration killing 50% of cells) [µM] | TGI [µM]
Nc1c(C(=O)Nc2ccccc2)sc2nc3c(cc12)CN(Cc1ccccc1)CC3 | 20.8 | > 100 | > 100

System: CCRF-CEM
Assay: Growth inhibition of human CCRF-CEM cells incubated for 48 hrs by sulforhodamine B assay
Type: functional
Conditions: not given
Procedure, shortened: as §1

SMILES | GI50 [µM] | LC50 [µM] | TGI [µM]
Nc1c(C(=O)Nc2ccccc2)sc2nc3c(cc12)CN(Cc1ccccc1)CC3 | 50.3 | > 100 | > 100

System: TK-10
Assay: Growth inhibition of human TK-10 cells assessed as cell growth at 1 uM incubated for 48 hrs by sulforhodamine B assay relative to control
Type: functional
Conditions: read-out: Activity

SMILES | growth at 1 µM [%]
Nc1c(C(=O)Nc2ccccc2)sc2nc3c(cc12)CN(Cc1ccccc1)CC3 | 100

System: NCI-H226
Assay: Growth inhibition of human NCI-H226 cells assessed as cell growth at 0.1 uM incubated for 48 hrs by sulforhodamine B assay relative to control
Type: functional
Conditions: read-out: Activity

SMILES | growth at 0.1 µM [%]
Nc1c(C(=O)Nc2ccccc2)sc2nc3c(cc12)CN(Cc1ccccc1)CC3 | 96

System: SK-MEL-5
Assay: Growth inhibition of human SK-MEL-5 cells assessed as cell growth at 0.01 uM incubated for 48 hrs by sulforhodamine B assay relative to control
Type: functional
Conditions: read-out: Activity

SMILES | growth at 0.01 µM [%]
Nc1c(C(=O)Nc2ccccc2)sc2nc3c(cc12)CN(Cc1ccccc1)CC3 | 104

System: SF-295
Assay: Growth inhibition of human SF-295 cells assessed as cell growth at 0.1 uM incubated for 48 hrs by sulforhodamine B assay relative to control
Type: functional
Conditions: read-out: Activity

SMILES | growth at 0.1 µM [%]
Nc1c(C(=O)Nc2ccccc2)sc2nc3c(cc12)CN(Cc1ccccc1)CC3 | 90

System: OVCAR-3
Assay: Growth inhibition of human OVCAR-3 cells assessed as cell growth at 0.1 uM incubated for 48 hrs by sulforhodamine B assay relative to control
Type: functional
Conditions: read-out: Activity

SMILES | growth at 0.1 µM [%]
Nc1c(C(=O)Nc2ccccc2)sc2nc3c(cc12)CN(Cc1ccccc1)CC3 | 100

System: MCF7
Assay: Growth inhibition of human MCF7 cells assessed as cell growth at 1 uM incubated for 48 hrs by sulforhodamine B assay relative to control
Type: functional
Conditions: read-out: Activity

SMILES | growth at 1 µM [%]
Nc1c(C(=O)Nc2ccccc2)sc2nc3c(cc12)CN(Cc1ccccc1)CC3 | 82

System: ACHN
Assay: Growth inhibition of human ACHN cells assessed as cell growth at 100 uM incubated for 48 hrs by sulforhodamine B assay relative to control
Type: functional
Conditions: read-out: Activity

SMILES | growth at 100 µM [%]
Nc1c(C(=O)Nc2ccccc2)sc2nc3c(cc12)CN(Cc1ccccc1)CC3 | 10

System: SF-539
Assay: Growth inhibition of human SF-539 cells assessed as cell growth at 100 uM incubated for 48 hrs by sulforhodamine B assay relative to control
Type: functional
Conditions: read-out: Activity

SMILES | growth at 100 µM [%]
Nc1c(C(=O)Nc2ccccc2)sc2nc3c(cc12)CN(Cc1ccccc1)CC3 | 11

System: MDA-MB-231
Assay: Growth inhibition of human MDA-MB-231 cells assessed as cell growth at 100 uM incubated for 48 hrs by sulforhodamine B assay relative to control
Type: functional
Conditions: read-out: Activity

SMILES | growth at 100 µM [%]
Nc1c(C(=O)Nc2ccccc2)sc2nc3c(cc12)CN(Cc1ccccc1)CC3 | 16

System: SNB-19
Assay: Growth inhibition of human SNB-19 cells assessed as cell growth at 1 uM incubated for 48 hrs by sulforhodamine B assay relative to control
Type: functional
Conditions: read-out: Activity

SMILES | growth at 1 µM [%]
Nc1c(C(=O)Nc2ccccc2)sc2nc3c(cc12)CN(Cc1ccccc1)CC3 | 88

System: HCC 2998
Assay: Growth inhibition of human HCC 2998 cells assessed as cell growth at 1 uM incubated for 48 hrs by sulforhodamine B assay relative to control
Type: functional
Conditions: read-out: Activity
Procedure, shortened: as §1

SMILES | growth at 1 µM [%]
Nc1c(C(=O)Nc2ccccc2)sc2nc3c(cc12)CN(Cc1ccccc1)CC3 | 105

System: HOP-62
Assay: Growth inhibition of human HOP-62 cells assessed as cell growth at 100 uM incubated for 48 hrs by sulforhodamine B assay relative to control
Type: functional
Conditions: read-out: Activity

SMILES | growth at 100 µM [%]
Nc1c(C(=O)Nc2ccccc2)sc2nc3c(cc12)CN(Cc1ccccc1)CC3 | -24

System: HOP-92
Assay: Growth inhibition of human HOP-92 cells assessed as cell growth at 1 uM incubated for 48 hrs by sulforhodamine B assay relative to control
Type: functional
Conditions: read-out: Activity

SMILES | growth at 1 µM [%]
Nc1c(C(=O)Nc2ccccc2)sc2nc3c(cc12)CN(Cc1ccccc1)CC3 | 74

System: SK-MEL-28
Assay: Growth inhibition of human SK-MEL-28 cells assessed as cell growth at 0.1 uM incubated for 48 hrs by sulforhodamine B assay relative to control
Type: functional
Conditions: read-out: Activity

SMILES | growth at 0.1 µM [%]
Nc1c(C(=O)Nc2ccccc2)sc2nc3c(cc12)CN(Cc1ccccc1)CC3 | 93

Source: ChEMBL document CHEMBL4715736, “Identification of anticancer agents based on the thieno[2,3-b]pyridine and 1H-pyrazole molecular scaffolds” (2016)
